The values that follow come from article PMC8903075 (Biomaterials science, 2021).

Molecules are shown by their SMILES. Values after ≈ are worked out from the molar mass of the structure shown.

Series [1] relates to methicillin-resistant S. aureus (MRSA) (ATCC 33591). The series is described as follows: microbe, parasite or virus in culture. It is filed as cell-based, Staphylococcus aureus. To be noted: for MIC, Gram-positive, MRSA: ATCC 33591, 18 h.
Series [2] has as its system methicillin-resistant S. epidermidis (MRSE) (RP62A). The series is described as follows: microbe, parasite or virus in culture. The note with it: for MIC, Gram-positive, MRSE: methicillin-resistant (RP62A, 18 h). Type of series: cell-based, Staphylococcus epidermidis.
A further series concerns E. coli (ATCC 25922). Nature of the series: microbe, parasite or virus in culture. It is filed as cell-based. The note with it: for MIC, Gram-negative, E. coli: ATCC 25922, 18 h.
The subject of series [3] is P. aeruginosa (ATCC 27853). Nature of the series: microbe, parasite or virus in culture. It is filed as cell-based, Pseudomonas aeruginosa. To be noted: for MIC, Gram-negative, P. aeruginosa: ATCC 27853, 18 h.
The test system of series [4] is MRSA. The series is described as follows: Time-kill assay. Type of series: cell-based, Staphylococcus aureus. The note with it: 1 × 10^6 CFU mL^−1, repeated three times. In outline: (§1)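 Bacteria grown overnight in TSB at 37 °C to mid-log phase and diluted to 1 × 10^6 CFU mL−1. Incubated with test compound at several concentrations, with suspensions plated on agar at set time points. Plates incubated 20 h at 37 °C before colony counting. Assay repeated three times.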

Series [5] concerns E. coli. The series is described as follows: Time-kill assay. Type of series: cell-based. To be noted: 2 × MIC; 1 × 10^6 CFU mL^−1; repeated three times. In outline:
as §1

Series [6] relates to MRSA. Nature of the series: Fluorescence microscopy. It is filed as cell-based, Staphylococcus aureus. To be noted: 12 μg mL^−1, 2 h, 37 °C. In a few lines:
(§2)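 Mid-log cultures grown at 37 °C, diluted to 1 × 10^6 CFU mL−1, exposed to test compound for 2 h at 37 °C alongside untreated controls. Cells pelleted at 3000 rpm for 15 min at 4 °C and PBS-washed. Stained with DAPI (10 μg mL−1) for 15 min on ice in the dark, washed twice, then stained the same way with PI (5 μg mL−1). Imaged under oil immersion.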

Series [7] has as its system E. coli. Nature of the series: Fluorescence microscopy. It is filed as cell-based. To be noted: 12 μg mL^−1, 2 h, 37 °C. In outline:
as §2

For series [8], the system named is MRSA. The series is described as follows: Bacterial membrane depolarization assay, DiSC3. It is filed as cell-based, Staphylococcus aureus. To be noted: 1 × MIC, 2 × MIC and 4 × MIC; concentration-dependent; repeated three times with duplicates.
Series [9] relates to E. coli. Nature of the series: Bacterial membrane depolarization assay, DiSC3. It is filed as cell-based. To be noted: 1 × MIC, 2 × MIC and 4 × MIC; concentration-dependent; repeated three times with duplicates.
Series [10] concerns MRSA. Nature of the series: Transmission electron microscopy. It is filed as cell-based, Staphylococcus aureus. To be noted: 12 μg mL^−1, 2 h, TSB, 37 °C. In outline:
(§3)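 Mid-log bacteria exposed to test compound in TSB for 2 h at 37 °C, with untreated samples as controls. Cells pelleted at 3000 rpm for 15 min, washed four times in PBS, resuspended in deionized water. A drop placed on carbon-coated Cu grids, excess blotted off, dried about 1 h. Imaged by TEM at 60 kV.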

Series [11] deals with E. coli. The series is described as follows: Transmission electron microscopy. It is filed as cell-based. The note with it: 12 μg mL^−1, 2 h, TSB, 37 °C. In a few lines: as §3
For series [12], the system named is E. coli. The series is described as follows: Outer membrane permeability assay. The note with it: 1 × MIC; 37 °C, 1 h; percent uptake relative to 16 mM melittin. Type of series: cell-based.
Series [13] relates to MRSA. Type of series: cell-based, Staphylococcus aureus. The note with it: 48 h, 0.094 μg mL^−1.
Series [14] relates to E. coli. Type of series: cell-based. The note with it: 48 h, 0.188 μg mL^−1.
Series [15] in a line: HPLC retention time as estimate of amphiphilicity. It is filed as physicochemical. The note with it: HPLC data of Table S2 in ESI, which is not in the material.

On to `O=C(O)c1cn(C2CC2)c2cc(N3CCNCC3)c(F)cc2c1=O` [Ciprofloxacin, reference compound], for which the MIC in series [1] (Staphylococcus aureus, ATCC33591|MRSA, 18 h, read-out: MIC, Gram-positive, MRSA) fell in the range of 0.75 to 1.5 µg/mL (≈ 2.26 to 4.53 µM); in [2] (Staphylococcus epidermidis, MRSE, 18 h, read-out: MIC, Gram-positive, MRSE), 0.75 to 1.5 µg/mL (≈ 2.26 to 4.53 µM); in the series with E. coli (ATCC 25922) (Escherichia coli, ATCC25922, 18 h, read-out: MIC, Gram-negative, E. coli), 0.75 to 1.5 µg/mL (≈ 2.26 to 4.53 µM); in series [3] (Pseudomonas aeruginosa, ATCC27853, 18 h, read-out: MIC, Gram-negative, P. aeruginosa), 1.5 to 3 µg/mL (≈ 4.53 to 9.05 µM).

For `CCCCCCCCCCCC(=O)NCCCC[C@H](NC(=O)c1cc(NC(=O)CN(C[C@H](CCCCN)NC(=O)[C@@H](N)CCCCN)S(=O)(=O)c2ccccc2)cc(NC(=O)CN(C[C@H](CCCCN)NC(=O)[C@@H](N)CCCCN)S(=O)(=O)c2ccccc2)c1)C(N)=O` [Compound 1], in [1], the “MIC, Gram-positive, MRSA” value lay in the range of 3 to 6 µg/mL. Besides, the “MIC, Gram-positive, MRSE” value in series [2] lay in the range of 3 to 6 µg/mL. Also, the “MIC, Gram-negative, E. coli” value against E. coli (ATCC 25922) was 3 to 6 µg/mL. Besides, the “MIC, Gram-negative, P. aeruginosa” value in [3] lay in the range of 6 to 12.5 µg/mL.

For the molecule `CCCCCCCCCCCCCCCC(=O)NCCCC[C@H](NC(=O)c1cc(NC(=O)CN(C[C@H](CCCCN)NC(=O)[C@@H](N)CCCCN)S(=O)(=O)c2ccccc2)cc(NC(=O)CN(C[C@H](CCCCN)NC(=O)[C@@H](N)CCCCN)S(=O)(=O)c2ccccc2)c1)C(N)=O` [Compound 2], in [1], the “MIC, Gram-positive, MRSA” value lay in the range of 6 to 12.5 µg/mL. Besides, in the series with E. coli (ATCC 25922), the “MIC, Gram-negative, E. coli” value was 6 to 12.5 µg/mL.

As for `CCCCCCCCCCCC(=O)NCCCC[C@H](NC(=O)c1cc(NC(=O)CN(C[C@H](CCCCN)NC(=O)[C@@H](N)CCCCN)S(=O)(=O)c2ccc(Cl)cc2)cc(NC(=O)CN(C[C@H](CCCCN)NC(=O)[C@@H](N)CCCCN)S(=O)(=O)c2ccc(Cl)cc2)c1)C(N)=O` [Compound 17], the “MIC, Gram-positive, MRSA” value in series [1] was in the range of 3 to 6 µg/mL. Further, the “MIC, Gram-positive, MRSE” value in [2] was 3 to 6 µg/mL. Also, in the series with E. coli (ATCC 25922), the “MIC, Gram-negative, E. coli” value fell in the range of 3 to 6 µg/mL. Also, in series [3], the “MIC, Gram-negative, P. aeruginosa” value lay within 3 to 6 µg/mL. Also, the “Time to complete killing of MRSA” value in the series on MRSA [4] (2 × MIC) is recorded as no more than 6 h. Also, the “Time to eradicate MRSA” value in the series on MRSA [4] (8 × MIC) is “roughly 2 h”. Besides, the “Time to complete killing of E. coli” value in the series with E. coli [5] is recorded as no more than 6 h. Moreover, the “Membrane integrity of MRSA by DAPI/PI fluorescence” value in the series on MRSA [6] is “compromised”. Also, the “Membrane integrity of E. coli by DAPI/PI fluorescence” value with E. coli [7] is given as “compromised”. The “Membrane depolarization of MRSA, DiSC3(5) fluorescence” value with MRSA [8] is “dramatic enhancement of fluorescence intensity”. Moreover, the “Membrane depolarization of E. coli, DiSC3(5) fluorescence” value in the series with E. coli [9] is given as “dramatic enhancement of fluorescence intensity”. For the same molecule, the “MRSA cell membrane morphology by TEM” value in the series on MRSA [10] is given as “membranes have been damaged”. Moreover, in the series on E. coli [11], the “E. coli cell membrane morphology by TEM” value is recorded as “membranes have been damaged”. Also, the “Permeabilization of E. coli outer membrane (NPN uptake)” value in the series on E. coli [12] is “more than 50%”. Further, in the series on MRSA [13], the “Inhibition of biofilm formation of MRSA” value is recorded as roughly 50%. Besides, the “Inhibition of biofilm formation of E. coli” value in the series with E. coli [14] was “around 40%”. Further, the “HPLC retention time (RT), estimate of amphiphilicity” value in [15] is given as 19.70 min.
